Data as given in ChEMBL document CHEMBL1914423, “New imidazo[2,1-b]thiazole derivatives: synthesis, in vitro anticancer evaluation, and in silico studies” (Eur J Med Chem, 2011).

What was measured:
Type in all cases: functional
[1] = tested on: SNB-75; assay: Anticancer activity against human SNB75 cells after 48 hrs by SRB assay; conditions: SNB-75, 48 h
[2] = tested on: K562; assay: Anticancer activity against human K562 cells after 48 hrs by SRB assay; conditions: K562, 48 h
Procedure, shortened: (§1)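 NCI five-dose screen. Cells in RPMI 1640 with 5% FBS and 2 mM L-glutamine, seeded at 5000–40,000 cells/well according to doubling time, then pre-incubated 24 h at 37 °C in 5% CO2. Drugs dissolved in DMSO, five concentrations by 10-fold or 1/2-log dilution. Cells fixed with TCA, SRB-stained, A515 read. IC50 solved from [(Ti−Tz)/(C−Tz)]×100 = 50.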

[3] = tested on: OVCAR-3; assay: Anticancer activity against human OVCAR3 cells after 48 hrs by SRB assay; conditions: OVCAR-3, 48 h
[4] = tested on: ACHN; assay: Anticancer activity against human ACHN cells after 48 hrs by SRB assay; procedure, shortened: as §1
[5] = tested on: KM12; assay: Anticancer activity against human KM12 cells after 48 hrs by SRB assay; conditions: KM12, 48 h; procedure, shortened: as §1
[6] = tested on: HCT-116; assay: Anticancer activity against human HCT116 cells after 48 hrs by SRB assay; conditions: HCT-116, 48 h; procedure, shortened: as §1
[7] = tested on: HCT-15; assay: Anticancer activity against human HCT15 cells after 48 hrs by SRB assay; conditions: HCT-15, 48 h; procedure, shortened: as §1
[8] = tested on: A498; assay: Anticancer activity against human A498 cells after 48 hrs by SRB assay; conditions: A498, 48 h; procedure, shortened: as §1
[9] = tested on: HOP-92; assay: Anticancer activity against human HOP92 cells after 48 hrs by SRB assay; conditions: HOP-92, 48 h; procedure, shortened: as §1
[10] = tested on: UACC-257; assay: Anticancer activity against human UACC257 cells after 48 hrs by SRB assay; conditions: UACC-257, 48 h
Procedure, shortened: (§2)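 NCI-60 five-dose mode: cells in RPMI 1640 with 5% FBS and 2 mM glutamine, plated at 5000–40,000 cells/well, and preincubated 24 h, with time-zero plates TCA-fixed. Drug given at five concentrations (10-fold or ½-log serial dilutions). Cold TCA fixation 60 min at 4 °C, SRB stain, Tris solubilization, A515. IC50 taken where [(Ti−Tz)/(C−Tz)]×100 = 50.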

[11] = tested on: SW-620; assay: Anticancer activity against human SW620 cells after 48 hrs by SRB assay; conditions: SW-620, 48 h; procedure, shortened: as §2
[12] = tested on: MDA-MB-435; assay: Anticancer activity against human MDA-MB-435 cells after 48 hrs by SRB assay; conditions: MDA-MB-435, 48 h; procedure, shortened: as §1
[13] = tested on: NCI/ADR-RES; assay: Anticancer activity against human NCI/ADR-RES cells after 48 hrs by SRB assay
[14] = tested on: SK-MEL-2; assay: Anticancer activity against human SK-MEL-2 cells after 48 hrs by SRB assay; conditions: SK-MEL-2, 48 h
[15] = tested on: UACC-62; assay: Anticancer activity against human UACC62 cells after 48 hrs by SRB assay; conditions: UACC-62, 48 h; procedure, shortened: as §2
[16] = tested on: A549; assay: Anticancer activity against human A549 cells after 48 hrs by SRB assay; conditions: A549, 48 h; procedure, shortened: as §1
[17] = tested on: SNB-19; assay: Anticancer activity against human SNB19 cells after 48 hrs by SRB assay; conditions: SNB-19, 48 h
[18] = tested on: LOX IMVI; assay: Anticancer activity against human LOXIMVI cells after 48 hrs by SRB assay; procedure, shortened: as §1
[19] = tested on: SF-539; assay: Anticancer activity against human SF539 cells after 48 hrs by SRB assay; conditions: SF-539, 48 h
[20] = tested on: U-251; assay: Anticancer activity against human U251 cells after 48 hrs by SRB assay; conditions: U-251, 48 h; procedure, shortened: as §2
[21] = tested on: CCRF-CEM; assay: Anticancer activity against human CCRF-CEM cells after 48 hrs by SRB assay; procedure, shortened: as §1
[22] = tested on: MOLT-4; assay: Anticancer activity against human MOLT4 cells after 48 hrs by SRB assay; conditions: MOLT-4, 48 h
[23] = tested on: OVCAR-4; assay: Anticancer activity against human OVCAR4 cells after 48 hrs by SRB assay; conditions: OVCAR-4, 48 h
[24] = tested on: SK-MEL-5; assay: Anticancer activity against human SK-MEL-5 cells after 48 hrs by SRB assay; conditions: SK-MEL-5, 48 h
[25] = tested on: HCC 2998; assay: Anticancer activity against human HCC2998 cells after 48 hrs by SRB assay; conditions: HCC 2998, 48 h; procedure, shortened: as §1
[26] = tested on: OVCAR-5; assay: Anticancer activity against human OVCAR5 cells after 48 hrs by SRB assay; conditions: OVCAR-5, 48 h
[27] = tested on: MDA-MB-231; assay: Anticancer activity against human MDA-MB-231 cells after 48 hrs by SRB assay; conditions: MDA-MB-231, 48 h; procedure, shortened: as §1
[28] = read-out: LC50 (the source's name)

O=C(NCCNc1nccc(-c2c(-c3cccc(O)c3)nc3sccn23)n1)Nc1cccc(C(F)(F)F)c1
GI50 [1]: 2.5 µM
TGI [1]: 12.7 µM
CC50 [1, 28]: 62.5 µM
GI50 [2]: 3.42 µM
TGI [2]: 57.1 µM
CC50 [2, 28]: > 100 µM
GI50 [3]: 5.52 µM
TGI [3]: 22.7 µM
CC50 [3, 28]: 87.3 µM
GI50 [4]: 5.79 µM
TGI [4]: 45.7 µM
CC50 [4, 28]: > 100 µM
GI50 [5]: 2.78 µM
TGI [5]: 6.98 µM
CC50 [5, 28]: 29.9 µM
GI50 [6]: 3.58 µM
TGI [6]: 11.5 µM
CC50 [6, 28]: 74.3 µM
GI50 [7]: 4.26 µM
TGI [7]: 24.1 µM
CC50 [7, 28]: > 100 µM
GI50 [8]: 7.33 µM
TGI [8]: 32.6 µM
CC50 [8, 28]: > 100 µM
GI50 [9]: 2.19 µM
TGI [9]: 9.38 µM
CC50 [9, 28]: > 100 µM
GI50 [10]: 2.51 µM
TGI [10]: 6.94 µM
CC50 [10, 28]: 59.8 µM
GI50 [11]: 3.84 µM
TGI [11]: 13.4 µM
CC50 [11, 28]: 64.5 µM
GI50 [12]: 2.04 µM
TGI [12]: 4.94 µM
CC50 [12, 28]: 41 µM
GI50 [13]: 26.9 µM
TGI [13]: > 100 µM
CC50 [13, 28]: > 100 µM
GI50 [14]: 2.8 µM
TGI [14]: 6.07 µM
CC50 [14, 28]: 36 µM
GI50 [15]: 1.94 µM
TGI [15]: 6.51 µM
CC50 [15, 28]: 28.2 µM
GI50 [16]: 2.98 µM
LC50 (concentration giving 50% net tumour cell kill) [16]: > 100 µM
TGI [16]: 8.44 µM
GI50 [17]: 5.08 µM
TGI [17]: 36.2 µM
CC50 [17, 28]: > 100 µM
GI50 [18]: 4.05 µM
TGI [18]: 26.2 µM
CC50 [18, 28]: > 100 µM
GI50 [19]: 13.1 µM
TGI [19]: 36.9 µM
CC50 [19, 28]: > 100 µM
GI50 [20]: 4.95 µM
TGI [20]: 23.6 µM
CC50 [20, 28]: > 100 µM
GI50 [21]: 3.25 µM
TGI [21]: 13.7 µM
CC50 [21, 28]: > 100 µM
GI50 [22]: 3.6 µM
TGI [22]: 14.6 µM
CC50 [22, 28]: > 100 µM
GI50 [23]: 3.97 µM
TGI [23]: 14.2 µM
CC50 [23, 28]: 39.7 µM
GI50 [24]: 2.62 µM
TGI [24]: 8.43 µM
CC50 [24, 28]: 28.9 µM
GI50 [25]: 2.68 µM
TGI [25]: 5.77 µM
CC50 [25, 28]: 74.9 µM
GI50 [26]: 16.3 µM
TGI [26]: 65.3 µM
CC50 [26, 28]: > 100 µM
GI50 [27]: 3.52 µM
TGI [27]: 12.3 µM
CC50 [27, 28]: > 100 µM
